Some results are limits rather than exact numbers.

Experiment [1] has as its system MDA-MB-231. The experiment can be described thus: Cytotoxicity against human MDA-MB-231 cells after 2 days. In kind it is functional. The essentials:
(§1)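 Cells grown per supplier's instructions, seeded at 2-4 × 10^4 per well and incubated overnight in medium with 10% FBS, 5% CO2, 37 °C. Day 2: medium replaced with graded compound concentrations from DMSO stock (20 mM). Day 4: CCK-8 added for 4 h, absorbance read at 450 nm. Three experiments, each in triplicate, mean ± S.D.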

In experiment [2] the test system is DU-145. Nature of the experiment: Cytotoxicity against human DU145 cells after 2 days. In kind it is functional, cell-based. The settings on record: DU-145, 48 h. The essentials: as §1
In experiment [3] the test system is HL-60. The experiment can be described thus: Cytotoxicity against human HL60 cells after 2 days. The settings on record: HL-60, 48 h. Type of experiment: functional, cell-based. The procedure, abridged: as §1
The target of experiment [4] is T1, DNA topoisomerase 1 (Homo sapiens) (UniProt P11387).
T1 sequence (whole entry): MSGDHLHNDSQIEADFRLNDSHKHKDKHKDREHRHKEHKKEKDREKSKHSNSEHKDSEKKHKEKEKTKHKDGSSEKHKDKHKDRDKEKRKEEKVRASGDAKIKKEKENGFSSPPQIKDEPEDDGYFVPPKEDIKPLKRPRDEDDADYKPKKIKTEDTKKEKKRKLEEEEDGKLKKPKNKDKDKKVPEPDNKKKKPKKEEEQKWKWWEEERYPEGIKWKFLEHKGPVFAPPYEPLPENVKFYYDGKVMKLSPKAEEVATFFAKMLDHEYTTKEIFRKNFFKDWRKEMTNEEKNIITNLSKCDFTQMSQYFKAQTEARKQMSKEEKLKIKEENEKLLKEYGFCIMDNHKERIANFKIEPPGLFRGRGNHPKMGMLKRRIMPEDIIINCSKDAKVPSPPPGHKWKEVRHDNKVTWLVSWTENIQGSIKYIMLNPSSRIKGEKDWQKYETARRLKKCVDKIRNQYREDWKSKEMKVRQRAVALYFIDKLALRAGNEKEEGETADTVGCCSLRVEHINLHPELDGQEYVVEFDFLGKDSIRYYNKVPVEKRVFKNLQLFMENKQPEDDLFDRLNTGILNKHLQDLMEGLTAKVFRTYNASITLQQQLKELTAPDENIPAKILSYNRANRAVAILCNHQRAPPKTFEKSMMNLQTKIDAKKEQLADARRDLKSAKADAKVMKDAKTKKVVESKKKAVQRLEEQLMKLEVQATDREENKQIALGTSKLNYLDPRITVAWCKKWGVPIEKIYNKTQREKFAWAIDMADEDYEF
Nature of the experiment: Inhibition of human recombinant DNA topoisomerase 1 assessed as inhibition of supercoiled pBR322 DNA relaxation at 100 uM after 30 mins by gel electrophoresis. The procedure, abridged: (§2)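 100 ng pBR322 with 0.4 units recombinant human topo I, incubated 30 min at 37 °C in 10 mM Tris-HCl pH 7.9, 150 mM NaCl, 0.1% BSA, 1 mM spermidine, 5% glycerol. Stopped with sarcosyl stop solution. Run on 1% agarose in TAE at 15 V for 7 h, stained with ethidium bromide, bands quantified under UV. Three experiments in triplicate.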

For experiment [5], the system named is HeLa. The experiment can be described thus: Cytotoxicity against human HeLa cells after 2 days. In kind it is functional, cell-based. The settings on record: 48 h. The essentials:
as §1

The target in experiment [6] is DNA topoisomerase 2-alpha (Homo sapiens) (UniProt P11388). Nature of the experiment: Inhibition of human DNA topoisomerase 2 alpha assessed as inhibition of supercoiled pBR322 DNA relaxation at 100 uM after 30 mins by gel electrophoresis. The essentials:
(§3)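 200 ng supercoiled pBR322 with 1 unit human topo IIα, incubated 30 min at 30 °C in 10 mM Tris-HCl pH 7.9, 50 mM NaCl, 5 mM MgCl2, 1 mM EDTA, 1 mM ATP, BSA. Stopped with EDTA. Run on 1% agarose in TAE at 25 V for 4 h, stained with ethidium bromide, supercoiled band quantified under UV. Three experiments in triplicate.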

Experiment [7] concerns HCT-15. The experiment can be described thus: Cytotoxicity against human HCT15 cells after 2 days. The settings on record: HCT-15, 48 h. Type of experiment: functional, cell-based. The essentials: as §1
In experiment [8] the target is T1, DNA topoisomerase 1 (Homo sapiens). The experiment can be described thus: Inhibition of human recombinant DNA topoisomerase 1 assessed as inhibition of supercoiled pBR322 DNA relaxation at 20 uM after 30 mins by gel electrophoresis. The procedure, abridged:
as §2

Experiment [9] has as its target DNA topoisomerase 2-alpha (Homo sapiens) (UniProt P11388). The experiment can be described thus: Inhibition of human DNA topoisomerase 2 alpha assessed as inhibition of supercoiled pBR322 DNA relaxation at 20 uM after 30 mins by gel electrophoresis. The procedure, abridged: as §3

Sequence of DNA topoisomerase 2-alpha (Homo sapiens) (P11388 whole entry): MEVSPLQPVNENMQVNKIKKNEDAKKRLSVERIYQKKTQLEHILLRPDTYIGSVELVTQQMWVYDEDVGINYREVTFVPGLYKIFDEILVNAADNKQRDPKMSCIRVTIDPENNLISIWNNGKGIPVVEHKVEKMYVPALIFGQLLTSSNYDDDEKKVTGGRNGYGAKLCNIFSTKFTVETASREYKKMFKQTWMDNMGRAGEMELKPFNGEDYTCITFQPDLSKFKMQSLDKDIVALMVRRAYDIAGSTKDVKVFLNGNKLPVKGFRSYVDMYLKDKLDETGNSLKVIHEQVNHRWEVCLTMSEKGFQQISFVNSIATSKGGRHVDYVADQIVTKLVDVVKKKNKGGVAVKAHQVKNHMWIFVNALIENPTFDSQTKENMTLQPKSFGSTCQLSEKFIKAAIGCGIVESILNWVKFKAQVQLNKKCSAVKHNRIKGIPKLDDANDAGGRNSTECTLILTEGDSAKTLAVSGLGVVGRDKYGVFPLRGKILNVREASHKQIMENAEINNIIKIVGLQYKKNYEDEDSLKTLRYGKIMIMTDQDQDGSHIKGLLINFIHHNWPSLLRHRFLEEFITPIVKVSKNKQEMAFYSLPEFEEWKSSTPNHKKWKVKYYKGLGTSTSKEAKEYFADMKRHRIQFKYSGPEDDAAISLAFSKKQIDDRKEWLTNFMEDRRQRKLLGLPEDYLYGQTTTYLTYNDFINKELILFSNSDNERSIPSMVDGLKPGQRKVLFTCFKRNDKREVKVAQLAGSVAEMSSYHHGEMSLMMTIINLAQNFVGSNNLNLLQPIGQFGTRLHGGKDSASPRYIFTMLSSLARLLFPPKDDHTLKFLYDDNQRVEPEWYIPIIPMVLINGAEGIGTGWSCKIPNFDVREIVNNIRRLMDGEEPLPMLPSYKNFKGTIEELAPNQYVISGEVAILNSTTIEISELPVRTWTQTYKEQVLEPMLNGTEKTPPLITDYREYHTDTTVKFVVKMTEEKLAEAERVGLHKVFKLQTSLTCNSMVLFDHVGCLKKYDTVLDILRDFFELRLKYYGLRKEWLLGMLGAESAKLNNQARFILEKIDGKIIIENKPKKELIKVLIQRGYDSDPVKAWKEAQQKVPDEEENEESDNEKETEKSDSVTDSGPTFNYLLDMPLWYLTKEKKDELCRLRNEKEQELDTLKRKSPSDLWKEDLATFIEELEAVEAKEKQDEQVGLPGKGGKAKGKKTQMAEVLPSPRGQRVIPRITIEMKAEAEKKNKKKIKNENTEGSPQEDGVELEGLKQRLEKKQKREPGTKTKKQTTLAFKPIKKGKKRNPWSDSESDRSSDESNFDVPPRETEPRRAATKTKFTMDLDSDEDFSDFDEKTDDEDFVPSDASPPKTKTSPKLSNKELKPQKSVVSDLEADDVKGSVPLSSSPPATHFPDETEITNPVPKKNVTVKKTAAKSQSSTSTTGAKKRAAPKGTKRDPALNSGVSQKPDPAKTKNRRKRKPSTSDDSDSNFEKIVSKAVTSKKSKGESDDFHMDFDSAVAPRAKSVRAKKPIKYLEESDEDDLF

Take `c1ccc(-c2cc(-c3ccco3)nc3c2COc2ccccc2-3)cc1`: the IC50 in experiment [1] was 0.2 µM; in [2], 0.1 µM; in experiment [3] it was 1.4 µM; in experiment [5], 2.3 µM; in [7], 0.4 µM. The figures for the inhibition in experiment [4] and in [6] were 4.9% and 28.4%, respectively.

In the case of `c1ccc(-c2cc(-c3ccccc3)c3c(n2)-c2ccccc2OC3)cc1`, the IC50 in [1] was found to be 1.8 µM; in experiment [2], 6.9 µM; in experiment [3], 18.8 µM; in experiment [5] it was 14.2 µM; in experiment [7], 5.1 µM. Moreover, the inhibition in experiment [4] worked out at 0%; in experiment [6] it was 15.4%.

With `c1ccc(-c2cc(-c3ccccn3)c3c(n2)-c2ccccc2OC3)cc1`, the IC50 is 1.9 µM in [1]; 1.9 µM in [2]; above 50 µM in experiment [3]; 2.8 µM in [5]; 12.1 µM in experiment [7]. Also, the inhibition in experiment [4] turned out to be 0%; in experiment [6], 8.7%.

`c1coc(-c2cc(-c3cccs3)c3c(n2)-c2ccccc2OC3)c1`: the inhibition was determined as 0% in experiment [4] and 6.8% in experiment [6].

Consider `CC[C@@]1(O)C(=O)OCc2c1cc1n(c2=O)Cc2cc3ccccc3nc2-1` [CAMPTOTHECIN], for which the IC50 in experiment [1] stood at 0.3 µM.

Turning to `c1ccc(-c2cc(-c3cccs3)c3c(n2)-c2ccccc2OC3)nc1`, the IC50 in experiment [1] was found to be 2.4 µM; in experiment [2], 13.1 µM; in [3] it was 13.7 µM; in experiment [5], 6.2 µM; in experiment [7] it was 14 µM. The inhibition in experiment [8] amounted to 4.1%; in experiment [4] it was 48.2%; in experiment [6] it was 19.4%.

As for `c1ccc(-c2cc(-c3cccnc3)c3c(n2)-c2ccccc2OC3)cc1`, the values for the inhibition in experiment [4] and in experiment [6] were 0% and 14%, respectively.

Regarding `c1ccc(-c2cc(-c3cccnc3)c3c(n2)-c2ccccc2OC3)nc1`, the IC50 in [1] was 7.2 µM; in experiment [2], 4.4 µM; in experiment [3], above 50 µM; in experiment [5] it was 1.3 µM; in [7], 3.3 µM. Moreover, the results for the inhibition in experiment [4] and in [6] were 2.6% and 8.7%, respectively.

Regarding `c1cncc(-c2cc(-c3ccco3)nc3c2COc2ccccc2-3)c1`, the IC50 in experiment [1] came out at 1.1 µM; in [2], 4.6 µM; in [3], 1.8 µM; in experiment [5] it was 2.2 µM; in experiment [7] it was 0.6 µM. Besides, the inhibition was determined as 15.5% in [8], 41.6% in experiment [4] and 5.6% in [6].

For `c1ccc(-c2cc(-c3cccs3)c3c(n2)-c2ccccc2OC3)cc1`, the IC50 in experiment [1] was 3.9 µM; in experiment [2], 2.6 µM; in experiment [3], above 50 µM; in [5], 16 µM; in experiment [7], 1.2 µM. The figures for the inhibition in experiment [4] and in [6] were 0% and 10.8%, respectively.

On to `c1ccc(-c2cc(-c3cccs3)nc3c2COc2ccccc2-3)nc1`, for which the inhibition in experiment [4] is 1.8%; in experiment [6] it was 8.5%.

`COc1cccc2c1C(=O)c1c(O)c3c(c(O)c1C2=O)C[C@@](O)(C(=O)CO)C[C@@H]3O[C@H]1C[C@H](N)[C@H](O)[C@H](C)O1` [DOXORUBICIN] came in with an IC50 in [1] of 0.4 µM.

On to `COc1cc([C@@H]2c3cc4c(cc3[C@@H](O[C@@H]3O[C@@H]5CO[C@@H](C)O[C@H]5[C@H](O)[C@H]3O)[C@H]3COC(=O)[C@H]23)OCO4)cc(OC)c1O` [ETOPOSIDE], for which, in [9], the inhibition is 22.3%. This compound registered an IC50 in [1] of 0.7 µM.

With `c1ccc(-c2cc(-c3ccco3)nc3c2COc2ccccc2-3)nc1`, the inhibition in experiment [4] was determined as 11.5%; in experiment [6], 2%.

As to `c1ccc(-c2cc(-c3ccoc3)c3c(n2)-c2ccccc2OC3)cc1`, the IC50 in [1] is 10 µM; in [2] it was above 50 µM; in experiment [3] it was 6.6 µM; in experiment [5], 39.6 µM; in [7] it was 31.1 µM. For the same compound, the inhibition worked out at 1.9% in experiment [4] and 10.5% in experiment [6].

For the compound `c1ccc(-c2cc(-c3ccsc3)nc3c2COc2ccccc2-3)nc1`, the inhibition came to 3.2% in [9], 3.3% in experiment [4] and 25.3% in experiment [6]. Moreover, the IC50 was 25.8 µM in [1]; 5 µM in [2]; above 50 µM in experiment [3]; above 50 µM in [5]; 8.3 µM in experiment [7].

On to `c1coc(-c2cc(-c3ccco3)c3c(n2)-c2ccccc2OC3)c1`, for which the IC50 in [1] was found to be 0.6 µM; in experiment [2] it was 0.9 µM; in experiment [3], 3.4 µM; in experiment [5], 1.3 µM; in [7], 0.6 µM. Moreover, the inhibition in experiment [8] turned out to be 22.9%; in [4], 46.4%; in experiment [6], 11.6%.

With `c1ccc(-c2cc(-c3ccccn3)c3c(n2)-c2ccccc2OC3)nc1`, the IC50 was 4.7 µM in experiment [1]; above 50 µM in experiment [2]; 0.2 µM in experiment [3]; above 50 µM in experiment [5]; 23.1 µM in experiment [7]. In addition, the inhibition is 0.6% in experiment [4] and 10.7% in [6].

With `c1coc(-c2cc(-c3cccs3)nc3c2COc2ccccc2-3)c1`, the inhibition in experiment [4] came to 9.2%; in experiment [6], 14.1%.

`c1csc(-c2cc(-c3cccs3)c3c(n2)-c2ccccc2OC3)c1`: the inhibition in experiment [4] came to 0.7%; in experiment [6], 7.9%.

`c1ccc(-c2cc(-c3ccco3)c3c(n2)-c2ccccc2OC3)cc1`: the IC50 in experiment [1] came to 11.6 µM; in [2] it was 18.6 µM; in experiment [3], 7.3 µM; in [5], 1.4 µM; in [7] it was 12.3 µM. Also, the inhibition was found to be 0% in experiment [4] and 11.5% in experiment [6].

For the compound `c1ccc(-c2cc(-c3ccccn3)nc3c2COc2ccccc2-3)cc1`, the IC50 came to 11.1 µM in [1]; 7.6 µM in experiment [2]; 14.5 µM in [3]; 5 µM in experiment [5]; 15.6 µM in experiment [7]. Further, the inhibition in [4] is 3.1%; in [6] it was 7.2%.

On to `c1ccc(-c2cc(-c3cccs3)nc3c2COc2ccccc2-3)cc1`, for which the inhibition in experiment [4] came to 5.5%; in [6], 7.5%.

`c1ccc(-c2cc(-c3ccsc3)c3c(n2)-c2ccccc2OC3)cc1`: the IC50 is 11.9 µM in experiment [1]; above 50 µM in experiment [2]; above 50 µM in experiment [3]; above 50 µM in experiment [5]; above 50 µM in [7]. Besides, the inhibition was determined as 3.7% in experiment [4] and 17.6% in experiment [6].

Regarding `c1csc(-c2cc(-c3ccoc3)c3c(n2)-c2ccccc2OC3)c1`, the figures for the inhibition in [4] and in experiment [6] were 0% and 8.4%, respectively.

In the case of `c1ccc(-c2cc(-c3ccco3)c3c(n2)-c2ccccc2OC3)nc1`, the IC50 in experiment [1] was 3.3 µM; in [2], 22.9 µM; in experiment [3], 18.6 µM; in experiment [5] it was above 50 µM; in experiment [7] it was above 50 µM. For the same compound, the results for the inhibition in experiment [4] and in [6] were 4.4% and 23.4%, respectively.

Usually IC50 stands for the concentration needed to halve the response being measured. A higher IC50 goes with weaker potency in that assay. Broadly, the inhibition is the relative decrease from the control value, in per cent.

For the origin of these results see ChEMBL document CHEMBL1806416, “Synthesis of 2,4-diaryl chromenopyridines and evaluation of their topoisomerase I and II inhibitory activity, cytotoxicity, and structure-activity relationship” (Eur J Med Chem, 2011).
